Measurements reported in ChEMBL document CHEMBL1122730, “Synthesis and pharmacological evaluation of indanpropionic acids as uterine relaxants” (1984).

Columns and labels:
Mus musculus [1] = organism: Mus musculus; assay: Compounds were evaluated for the percent recovery of the contraction induced by PGF2-alpha in the isolated mouse uterus at a concentration 10 E -4 M; format: functional, tissue-based
Procedure, shortened: (§1)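 Recovery after PGF2α challenge: following a 5-min PGF2α (10^-7 M) response with the test agent present, the tissue was washed 20 min with physiological medium, then re-exposed to 10^-7 M PGF2α for 5 min. The integrated contractile force was expressed as a % of the mean of two initial control PGF2α responses.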

Mus musculus [2] = organism: Mus musculus; assay: Compounds were evaluated for the percent recovery of the contraction induced by PGF2-alpha in the isolated mouse uterus at a concentration 10 E -5 M; format: functional; procedure, shortened: as §1
Mus musculus [3] = organism: Mus musculus; assay: Inhibitory effect against contraction induced by PGF2-alpha in the isolated mouse uterus at a concentration of 10 E -4 M; format: functional
Procedure, shortened: (§2)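 Uterine strips were equilibrated 30 min, then given two 5-min control responses to PGF2α (10^-7 M), each followed by a 20-min washout. The test agent was in the bath 5 min before 10^-7 M PGF2α was added. The integrated contractile force over 5 min was taken as a % of the mean of the two controls. Agents were dissolved in 0.25 N NaOH and diluted with water to pH 7.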

Mus musculus [4] = organism: Mus musculus; assay: Inhibitory effect against contraction induced by PGF2-alpha in the isolated mouse uterus at a concentration of 10 E -5 M; format: functional; procedure, shortened: as §2
Mus musculus [5] = organism: Mus musculus; assay: Compounds were evaluated for the percent recovery of the contraction induced by KCL in the isolated mouse uterus at a concentration 10 E -4 M; format: functional
Procedure, shortened: (§3)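 KCl (54 mM) served as agonist in the uterine strip. After the 5-min KCl response with the test agent present, the tissue was washed 20 min and challenged again with KCl for 5 min. The recovery response was expressed as integrated force, as a % of the mean of two initial control KCl responses.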

Mus musculus [6] = organism: Mus musculus; assay: Compounds were evaluated for the percent recovery of the contraction induced by KCL in the isolated mouse uterus at a concentration 10 E -5M; format: functional; procedure, shortened: as §3
Mus musculus [7] = organism: Mus musculus; assay: Compounds were evaluated for the percent recovery of the contraction induced by KCL in the isolated mouse uterus at a concentration 10 E -6M; format: functional; procedure, shortened: as §3
Mus musculus [8] = organism: Mus musculus; assay: Compounds were evaluated for the percent recovery of the contraction induced by PGF2-alpha in the isolated mouse uterus at a concentration 10 E -6 M; format: functional; procedure, shortened: as §1
Mus musculus [9] = organism: Mus musculus; assay: Compounds were evaluated for the percent recovery of the contraction induced by PGF2-alpha in the isolated mouse uterus at a concentration 3X 10 E -5 M; format: functional; procedure, shortened: as §1
Mus musculus [10] = organism: Mus musculus; assay: (§4) Inhibitory effect for the contraction induced by BaCl2 in [Ca2+] containing buffer in the isolated mouse uterus at a concentration 10 E -4 M.; format: functional
Procedure, shortened: (§5)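 BaCl2 (2.2 × 10^-4 M) stimulated the uterine strip, in Ca2+-containing or Ca2+-free buffer. Two 5-min control responses were taken, each with a 20-min washout. The test agent was added 5 min before BaCl2. The integrated contractile force was expressed as a % of the mean control response.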

Mus musculus [11] = organism: Mus musculus; assay: (§6) Inhibitory effect for the contraction induced by BaCl2 in [Ca2+] free buffer in the isolated mouse uterus at a concentration 10 E -4 M.; format: functional; procedure, shortened: as §5
Mus musculus [12] = organism: Mus musculus; assay: Inhibitory effect against contraction induced by KCL in the isolated mouse uterus at a concentration of 10 E -6 M; format: functional
Procedure, shortened: (§7)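 KCl (54 mM) replaced PGF2α as the stimulus. After 30-min equilibration, two 5-min control KCl responses were taken, each with a 20-min washout. The test agent was then preincubated 5 min before KCl was added. The integrated force over 5 min was expressed as a % of the mean of the two controls. Compounds were in NaOH, neutralised to pH 7.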

Mus musculus [13] = organism: Mus musculus; assay: Inhibitory effect against contraction induced by PGF2-alpha in the isolated mouse uterus at a concentration of 10 E -6 M; format: functional; procedure, shortened: as §2
Mus musculus [14] = organism: Mus musculus; assay: Inhibitory effect against contraction induced by PGF2-alpha in the isolated mouse uterus at a concentration of 3X10 E -5 M; format: functional; procedure, shortened: as §2
Mus musculus [15] = organism: Mus musculus; assay: as §4; format: functional; procedure, shortened: as §5; remark: listed apart in the source
Mus musculus [16] = organism: Mus musculus; assay: Inhibitory effect against contraction induced by KCL in the isolated mouse uterus at a concentration of 10 E -4 M; format: functional; procedure, shortened: as §7
Mus musculus [17] = organism: Mus musculus; assay: Inhibitory effect against contraction induced by KCL in the isolated mouse uterus at a concentration of 10 E -5 M; format: functional; procedure, shortened: as §7
Mus musculus [18] = organism: Mus musculus; assay: as §6; format: functional; procedure, shortened: as §5; remark: listed apart in the source
Mus musculus [19] = organism: Mus musculus; assay: Inhibitory effect against contraction induced by PGF2-alpha in the isolated mouse uterus at a concentration of 10 E -4M; format: functional; procedure, shortened: as §2

Row | SMILES | Recovery (Mus musculus [1]) [%] | Recovery (Mus musculus [2]) [%] | inhibition at 100 µM (Mus musculus [3]) [%] | inhibition at 10 µM (Mus musculus [4]) [%] | Recovery (Mus musculus [5]) [%] | Recovery (Mus musculus [6]) [%] | Recovery (Mus musculus [7]) [%] | Recovery (Mus musculus [8]) [%] | Recovery (Mus musculus [9]) [%] | Recovery (Mus musculus [10]) [%] | Recovery (Mus musculus [11]) [%] | inhibition at 1 µM (Mus musculus [12]) [%] | inhibition at 1 µM (Mus musculus [13]) [%] | inhibition at 30 µM (Mus musculus [14]) [%] | inhibition at 100 µM (Mus musculus [15]) [%] | inhibition at 100 µM (Mus musculus [16]) [%] | inhibition at 10 µM (Mus musculus [17]) [%] | inhibition at 100 µM (Mus musculus [18]) [%] | inhibition at 100 µM (Mus musculus [19]) [%]
1 | CCCCC1(CCC(=O)O)Cc2cc(OCc3ccccc3)ccc2C1O (stereo not drawn) | 104 | 91.7 | 20.4 | 0.5 |  |  |  |  |  |  |  |  |  |  |  |  |  |  | 
2 | CCC[C@@]1(CCC(=O)O)Cc2cc(OCc3ccccc3)c(OCc3ccccc3)cc2[C@H]1O | 82.8 | 81.8 | 67.1 | 17.2 | 85.8 | 84.2 | 86.1 | 88.7 | 79.7 | 105 | 39.4 | 1.2 | 0 | 36.4 | 48.1 | 53.2 | 9.4 | 88.2 | 
3 | CCC1(CCC(=O)O)Cc2cc(OCc3ccccc3)ccc2C1=O (stereo not drawn) | 70.4 | 69.3 |  | 27.3 |  |  |  |  |  |  |  |  |  |  |  |  |  |  | 44.4
4 | O=C(O)CCC1(CCC(=O)O)Cc2cc(OCc3ccccc3)ccc2C1=O | 91.1 | 79.9 | 6.5 | 10.5 | 105 | 106 |  |  |  |  |  |  |  |  |  | 1.9 | 8.3 |  | 
5 | CCCC1(CCC(=O)O)Cc2cc(OCc3ccccc3)ccc2C1=O (stereo not drawn) | 85.3 | 85.5 | 42 | 6.4 |  |  |  |  |  |  |  |  |  |  |  |  |  |  | 
